Source: PubChem BioAssay (several laboratories)
S1P1 ag pot – S1P1 agonists and agonism potentiators, primary screen, cell-based, primary and confirmation screens, CRE-bla reporter | Sphingosine 1-phosphate receptor 1 (Homo sapiens), P21453 | activation, % at 9.5 µM | S1P1 CRE-bla cells, forskolin, beta-lactamase FRET, potentiator mode; S1P1 agonist co-added at EC20, 2 nM; 100% = saturating reference agonist, 0% = basal | 56,000 tested, 0.57% active | AID 449, 2006;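 active = activation above a cutoff set at the mean activation of all tested compounds plus 3 SD, cut at about 54% in these data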;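 note: forskolin at 4 µM as EC80 and the EC20 agonist is SEW2871; 100% = SEW2871 at its EC100 plus forskolin at EC80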
S1P3 agonist – human S1P3 receptor agonists, primary screen, cell-based, primary and confirmation, NFAT-BLA reporter. 60,000 tested, 0.1% active. Sphingosine 1-phosphate receptor 3 (Homo sapiens), Q99500. S1P3 NFAT-BLA reporter cells, agonism, FRET ratio; relative to 1 µM S1P, basal subtracted. activation, % at 4.5 µM. AID 373, 2006;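 active = activation above the screen-wide mean plus 3 SD, cut at about 4.5% in these data, passing the limit was not always enough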
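Benchmarks: high control 1 µM S1P / System: stable CHO line with human S1P3, Gα16, NFAT-BLA reporter / Dosing: single compound concentration, 4.5 µM final / Timing: 4 h compound at 37 °C, 2 h substrate at RT / Measured by: FRET β-lactamase substrate fluorescence, excitation 405 nm, 460/535 nm emission ratio, background-subtracted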
M1 agonist – M1 muscarinic receptor agonists, primary screen, CHO-M1 cells, Fluo-4 calcium, agonist mode; Muscarinic acetylcholine receptor M1; Fluo-4 calcium fluorescence; active compounds read high; B-score at 10 µM; 64,000 tested, 3% active; AID 626, 2007;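 active = fluorescence rise, raw or as B-score row- and column-corrected plate score, outside the 99.7% band of its plate's samples, either direction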
D1 mod – D1 CRE-luciferase signal change, two-sided – cell-based, HEK293 D1, dopamine EC30, D1 allosteric modulator project, primary screen | dopamine EC30 potentiation; actives deviate in either direction | B-score at 10 µM | 58,000 tested, 5.9% active;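 active = luminescence count or its row- and column-corrected plate score outside the 99.7% band of the plate's sample wells, on either side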
M1 antag – antagonists of rat M1 muscarinic receptor | Muscarinic acetylcholine receptor M1 (Rattus norvegicus), P08482 | CHO-M1 cells, Fluo-4 calcium, ACh EC80 antagonist mode; active compounds read low | B-score at 10 µM | 64,000 tested, 3.4% active;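 active = calcium fluorescence response, raw or row-and-column corrected B-score, differing from the plate sample mean either way at a set confidence level, mostly lower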
Target sequence (P08482 whole entry, looked up): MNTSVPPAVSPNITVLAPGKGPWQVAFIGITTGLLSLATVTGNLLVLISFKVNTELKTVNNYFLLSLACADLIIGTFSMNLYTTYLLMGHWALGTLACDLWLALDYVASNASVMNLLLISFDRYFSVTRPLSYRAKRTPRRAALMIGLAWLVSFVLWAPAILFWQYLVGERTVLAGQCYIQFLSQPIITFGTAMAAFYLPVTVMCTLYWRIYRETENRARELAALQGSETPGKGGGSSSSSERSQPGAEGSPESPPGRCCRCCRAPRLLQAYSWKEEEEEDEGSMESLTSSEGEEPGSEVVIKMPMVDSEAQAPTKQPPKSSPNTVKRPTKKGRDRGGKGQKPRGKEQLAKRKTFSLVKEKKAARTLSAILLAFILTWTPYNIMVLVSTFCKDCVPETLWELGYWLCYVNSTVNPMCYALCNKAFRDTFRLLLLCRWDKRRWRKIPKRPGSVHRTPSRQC
M1 antag confirm – rat M1 muscarinic receptor antagonists, confirmation, CHO cells, Fluo-4 calcium, duplicate. shares compounds with M1 antag. ACh EC80 antagonism; active compounds read low. calcium response (max-min fluorescence) at 10 µM. 1,700 tested, 43% active. AID 677, 2007;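 active = calcium response below the same-plate mean of wells given acetylcholine alone at its 80%-effect dose, minus 3 SD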;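 note: raw fluorescence intensity difference in arbitrary instrument units and not normalized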
mGluR4 antag – human mGluR4 response to M1 antagonist hits, M1 allosteric modulator project, cell-based, antagonist mode, secondary assay 1. shares compounds with M1 antag. 1,700 tested, 0.9% active. AID 678, 2007. CHO-mGluR4 calcium flux, Fluo-4 fluorescence, glutamate EC80; active compounds read low. fluorescence response (max-min) at 10 µM;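 active = fluorescence response below the plate's average for near-maximal glutamate wells, less 3 SD of those wells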;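 note: raw unnormalized fluorescence span taken in the window right after glutamate addition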
The depositor's hits bear a star; · = no result shown. The list is not random: actives were taken first. Their share in the collection is about 11%.

SMILES | S1P1 ag pot | S1P3 agonist | M1 agonist | D1 mod | M1 antag | M1 antag confirm | mGluR4 antag
CCN(CC)CCCNC(=O)C1c2ccccc2C(=O)N(C)C1c1ccc(OC)cc1 (centres undefined) | · | · | 0.83 | -0.57 | -0.35 | · | ·
Cc1ccc(C)c(N2C(=O)CC(N3CCN(Cc4ccc5c(c4)OCO5)CC3)C2=O)c1 (centres undefined) | -20 | -1 | -0.59 | -0.7 | -2.9* | 542* | 178
O=C(CSc1nnc(-c2cccnc2)n1Cc1ccco1)N1CCc2ccccc21 | 26 | -1 | 0.12 | · | -0.079 | · | ·
N#CC1=C(N)Oc2n[nH]c(-c3ccc(F)cc3)c2C1c1ccncc1 (centres undefined) | 0 | 0 | 0.37 | -0.1 | 0.25 | · | ·
COc1ccccc1Cn1c(=O)c2ccccc2n2c(SCC(=O)N3CCCCC3)nnc12 | 4 | -1 | -0.055 | · | -0.058 | · | ·
COc1cccc(-c2nnc(SCC(=O)OC(C)C)n2Cc2ccco2)c1 | 2 | 0 | -0.082 | -0.17 | -0.35 | · | ·
CCC(Oc1ccc2c(c1)C(=O)CC(C)(C)O2)C(=O)NCCN1CCCCCC1 (centres undefined) | 10 | 0 | 0.14 | -0.91 | -0.38 | · | ·
N#CCCN1CCN(S(=O)(=O)c2ccc(S(=O)(=O)NCc3ccccc3)cc2)CC1 | 12 | -2 | 0.52 | -0.11 | -3.4* | 673 | 255
O=C(CCCCCn1c(=O)[nH]c2ccccc2c1=O)NCCCN1CCN(c2ccccc2F)CC1 | 13 | 0 | 0.31 | -1.8 | -3.5* | 506 | 220
CN1CCCN(C(c2ccccc2)c2ccc(Cl)cc2)CC1 (centres undefined) | 26 | -2 | 0.81 | -3.3 | -16* | 14* | 214
COC(=O)c1ccc(Oc2nc(N3CCCCC3)nc(N3CCOCC3)n2)cc1 | · | -1 | -0.92 | 0.2 | -2.3* | 457 | 186
O=C(c1ccccc1C(F)(F)F)N1CCN(S(=O)(=O)c2ccccc2)CC1 | -14 | 0 | 0.021 | -0.36 | 0.0077 | · | ·
Cc1cc(-c2nnc(SCc3ccccn3)o2)no1 | 3 | 0 | -0.92 | 0.71 | -1.8* | 602 | 241
CCCc1nc(SCc2ccccn2)c2c(=O)n(C)c(=O)n(C)c2n1 | -18 | -1 | -1.1 | · | -1.4* | 405* | 204
COCCCNC(=O)C1CCCN(C(=O)Nc2ccc(OC)cc2)C1 (centres undefined) | 0 | 0 | -1.2 | 0.13 | -0.59 | · | ·
CC(=O)c1sc2nc(=O)c(C)nn2c1C | -19 | 0 | -0.34 | 0.13 | 0.058 | · | ·
COc1ccccc1N1C(=O)C2C3C=CC(C3)C2C1=O (centres undefined) | -6 | 0 | 0.4 | -0.19 | 0.24 | · | ·
CC1=NCCN1S(=O)(=O)c1cc(Cl)ccc1Cl | -3 | 0 | 0.012 | 0.074 | -0.052 | · | ·
O=C(CSc1nnc2sc3ccccc3n12)NCc1ccc2c(c1)OCO2 | -9 | -1 | 0.2 | -0.0052 | 0.37 | · | ·
CCN(CC)CCCNC(=O)c1c(O)c2c([nH]c1=O)CCCC2 | 2 | 1 | -1 | -0.81 | -0.61 | · | ·
COC(=O)c1cn(CC(=O)NC2CCCCC2)c2ccccc12 | 3 | 0 | 0.33 | 0.13 | -2* | 572 | 219
O=C(NC(c1ccccc1)c1ccccc1)C1CCCN(S(=O)(=O)c2cnc[nH]2)C1 (centres undefined) | -16 | 0 | -0.39 | -0.3 | 0.83 | · | ·
CN1CCN(CC(=O)n2c3c(c4ccccc42)CCCC3)CC1 | 6 | 0 | 2.4 | -1.7 | -2.9* | 457* | 285
CCSCc1nnc(SCC(=O)Nc2cccc(SC)c2)n1C | · | 0 | 0.4 | · | 0.071 | · | ·
O=C(Nc1ccc2snnc2c1)N1CCOCC1 | 1 | 0 | -1.4 | · | -2.4* | 599 | 208
SMILES | S1P1 ag pot | S1P3 agonist | M1 agonist | D1 mod | M1 antag | M1 antag confirm | mGluR4 antag
N#Cc1cn(Cc2ccccc2)c2ccccc12 | 19 | 0 | -0.64 | 0.053 | -1.9* | 582 | 239
O=C(COc1ccccc1)Nn1cnc2ccccc21 | 9 | 0 | 0.013 | -0.51 | 0.35 | · | ·
Cc1c(Cl)cccc1N1C(=O)C2ON(c3ccccc3)C(c3cccnc3)C2C1=O (centres undefined) | -16 | -4 | 0.32 | · | -2.1* | 652 | 250
COC(=O)COc1ccc(S(=O)(=O)NCc2ccco2)cc1Cl | -6 | 0 | -0.51 | 0.16 | -0.0071 | · | ·
CCCOc1ccc2oc(=O)c3c(c2c1)CCCN3C(=O)CN1CCCC(C(=O)OCC)C1 (centres undefined) | -32 | 0 | 0.65 | 1.4 | -4.9* | 440* | 255
CCC1(C)Cc2ccccc2/C(=C/C(=O)N2CCCCC2)N1 (centres undefined) | 3 | 0 | -0.79 | 0.089 | -2.7* | 18* | 246
CCCCOc1cccc(C(=O)Nc2ccc(N3CCN(CC)CC3)cc2)c1 | -34 | -1 | 0.12 | -3.6* | -16* | 36* | 254
COc1ccc2nc(NC(=O)CN3CCN(C)CC3)sc2c1 | 9 | 0 | -0.074 | -0.029 | 0.24 | · | ·
CCOc1ccccc1C1C(C#N)=C(SCC(=O)OC)NC(=O)C1C(=O)OC (centres undefined) | -1 | -1 | 0.11 | 0.28 | -2.8* | 559 | 201
CCN(CC)c1ccc(C(=O)OCC(=O)N2CCN(c3ccccc3)CC2)cc1 | 8 | -1 | -0.28 | 1.9 | -1.6 | · | ·
CCN(CC)Cc1cc(C(C)=O)ccc1OCC(C)C | 9 | 1 | -0.38 | · | -0.32 | · | ·
Cc1c(C(=O)OC(C)CCN(C)C)oc2ccccc12 (centres undefined) | 8 | -1 | -0.6 | -1.3 | -13* | 18* | 261
CCN(CC)c1ccc(C2CC(=O)NC3=C2C(=O)CC(C)(C)C3)cc1 (centres undefined) | 14 | -1 | 0.23 | 0.61 | -3.2* | 381* | 252
Cc1cc(C)c2c(CN3CCN(Cc4ccc5c(c4)OCO5)CC3)cc(=O)oc2c1 | 6 | -1 | -0.2 | -0.02 | -10* | 61* | 299
C=C(C)COc1ccc2c(C)c(CC(=O)OC)c(=O)oc2c1C | · | -1 | -1.2 | 0.3 | -2* | 641 | 225
CN1CCN(c2ncnc3c2[nH]c2ccc(F)cc23)CC1 | -7 | -3 | 2.7 | · | -6.2* | 542 | 220
COc1cccc(N2C(=O)C3C(C2=O)C2C=CC3C23CC3)c1 (centres undefined) | -20 | -1 | 0.12 | · | -3.1* | 655 | 190
